Converted amounts (≈) assume the structure as drawn.
The compounds below were run on Escherichia coli (assay: Antibacterial activity against Escherichia coli at 10 to 100 ug/mL after 18 hrs by halo zone test). Conditions: not given.
Assay type: functional
Procedure, shortened: (§1)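 Disk diffusion (halo zone). Strains subcultured in BHI, 18 h at 37 °C. Cells suspended in saline by McFarland to about 10^5 CFU/mL, mixed with antibiotic agar at 40 °C and plated. 6.0 mm paper disks loaded with DMSO-stock dilutions of 10, 20, 25, 50 and 100 per mL. Inhibition zone diameter (mm) read after 18 h at 36 °C. Amoxicillin (30) disk positive control, DMSO disk negative control.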

Row | Compound | inhibition zone (IZ)
1 | CC(C)CCC[C@@H](C)[C@H]1CC[C@H]2[C@@H]3/C(=N/NC(=S)NC4CCCCC4)C=C4C[C@@H](Cl)CC[C@]4(C)[C@H]3CC[C@]12C | 11.8 mm
2 | CC(=O)O[C@H]1CC[C@@]2(C)C(=C/C(=N\NC(=S)NC3CCCCC3)[C@H]3[C@@H]4CC[C@H]([C@H](C)CCCC(C)C)[C@@]4(C)CC[C@@H]32)C1 | 13.2 mm
3 | CC(=O)O[C@H]1CC[C@@]2(C)C(=C/C(=N\NC(=S)NC3CCCC3)[C@H]3[C@@H]4CC[C@H]([C@H](C)CCCC(C)C)[C@@]4(C)CC[C@@H]32)C1 | 12.4 mm
4 | CC(C)CCC[C@@H](C)[C@H]1CC[C@H]2[C@@H]3/C(=N/NC(=S)NC4CCCCCCC4)C=C4C[C@@H](Cl)CC[C@]4(C)[C@H]3CC[C@]12C | 12.4 mm
5 | CC(C)CCC[C@@H](C)[C@H]1CC[C@H]2[C@@H]3/C(=N/NC(=S)NC4CCCCCCC4)C=C4CCCC[C@]4(C)[C@H]3CC[C@]12C | 10 mm

These compounds were tested on Staphylococcus aureus (assay: Antibacterial activity against Staphylococcus aureus after 18 hrs by macro dilution test). Conditions: not given.
Assay type: functional
Procedure, shortened: (§2)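 Macro-dilution broth test. Each tube received a 24 h old inoculum, standard inoculum about 10^5 CFU/mL. Incubated 18 h at 37 °C. MIC taken visually as the lowest concentration preventing visible growth. Amoxicillin positive control, DMSO negative control.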

Row | Compound | MIC
6 | CC(=O)O[C@H]1CC[C@@]2(C)C(=C/C(=N\NC(=S)NC3CCCCC3)[C@H]3[C@@H]4CC[C@H]([C@H](C)CCCC(C)C)[C@@]4(C)CC[C@@H]32)C1 | 64 µg/mL (≈ 107 µM)
7 | CC(=O)O[C@H]1CC[C@@]2(C)C(=C/C(=N\NC(=S)NC3CCCC3)[C@H]3[C@@H]4CC[C@H]([C@H](C)CCCC(C)C)[C@@]4(C)CC[C@@H]32)C1 | 32 µg/mL (≈ 54.8 µM)
8 | CC(C)CCC[C@@H](C)[C@H]1CC[C@H]2[C@@H]3/C(=N/NC(=S)NC4CCCCCCC4)C=C4C[C@@H](Cl)CC[C@]4(C)[C@H]3CC[C@]12C | 64 µg/mL (≈ 106 µM)

More lines, now with the values ahead:

Row | MIC | Compound
9 | 32 µg/mL (≈ 55.7 µM) | CC(C)CCC[C@@H](C)[C@H]1CC[C@H]2[C@@H]3/C(=N/NC(=S)NC4CCCCC4)C=C4C[C@@H](Cl)CC[C@]4(C)[C@H]3CC[C@]12C
10 | 256 µg/mL (≈ 451 µM) | CC(C)CCC[C@@H](C)[C@H]1CC[C@H]2[C@@H]3/C(=N/NC(=S)NC4CCCCCCC4)C=C4CCCC[C@]4(C)[C@H]3CC[C@]12C

What follows are compounds tested on Salmonella typhimurium (assay: Antibacterial activity against Salmonella Typhimurium after 18 hrs by macro dilution test). Conditions: Salmonella enterica.
Assay type: functional, Salmonella enterica subsp. enterica serovar Typhimurium
Procedure, shortened: as §2

Row | Compound | MIC
11 | CC(=O)O[C@H]1CC[C@@]2(C)C(=C/C(=N\NC(=S)NC3CCCCC3)[C@H]3[C@@H]4CC[C@H]([C@H](C)CCCC(C)C)[C@@]4(C)CC[C@@H]32)C1 | 64 µg/mL (≈ 107 µM)
12 | CC(=O)O[C@H]1CC[C@@]2(C)C(=C/C(=N\NC(=S)NC3CCCC3)[C@H]3[C@@H]4CC[C@H]([C@H](C)CCCC(C)C)[C@@]4(C)CC[C@@H]32)C1 | 64 µg/mL (≈ 110 µM)
13 | CC(C)CCC[C@@H](C)[C@H]1CC[C@H]2[C@@H]3/C(=N/NC(=S)NC4CCCCCCC4)C=C4C[C@@H](Cl)CC[C@]4(C)[C@H]3CC[C@]12C | 128 µg/mL (≈ 212 µM)

The remaining lines, values ahead:

Row | MIC | Compound
14 | 128 µg/mL (≈ 223 µM) | CC(C)CCC[C@@H](C)[C@H]1CC[C@H]2[C@@H]3/C(=N/NC(=S)NC4CCCCC4)C=C4C[C@@H](Cl)CC[C@]4(C)[C@H]3CC[C@]12C
15 | 128 µg/mL (≈ 225 µM) | CC(C)CCC[C@@H](C)[C@H]1CC[C@H]2[C@@H]3/C(=N/NC(=S)NC4CCCCCCC4)C=C4CCCC[C@]4(C)[C@H]3CC[C@]12C

What follows are compounds tested on Streptococcus pyogenes (assay: Antibacterial activity against Streptococcus pyogenes after 18 hrs by macro dilution test). Conditions: not given.
Assay type: functional
Procedure, shortened: as §2

Row | Compound | MIC
16 | CC(=O)O[C@H]1CC[C@@]2(C)C(=C/C(=N\NC(=S)NC3CCCCC3)[C@H]3[C@@H]4CC[C@H]([C@H](C)CCCC(C)C)[C@@]4(C)CC[C@@H]32)C1 | 64 µg/mL (≈ 107 µM)
17 | CC(=O)O[C@H]1CC[C@@]2(C)C(=C/C(=N\NC(=S)NC3CCCC3)[C@H]3[C@@H]4CC[C@H]([C@H](C)CCCC(C)C)[C@@]4(C)CC[C@@H]32)C1 | 64 µg/mL (≈ 110 µM)
18 | CC(C)CCC[C@@H](C)[C@H]1CC[C@H]2[C@@H]3/C(=N/NC(=S)NC4CCCCCCC4)C=C4C[C@@H](Cl)CC[C@]4(C)[C@H]3CC[C@]12C | 128 µg/mL (≈ 212 µM)

Continued, values first:

Row | MIC | Compound
19 | 64 µg/mL (≈ 111 µM) | CC(C)CCC[C@@H](C)[C@H]1CC[C@H]2[C@@H]3/C(=N/NC(=S)NC4CCCCC4)C=C4C[C@@H](Cl)CC[C@]4(C)[C@H]3CC[C@]12C
20 | 128 µg/mL (≈ 225 µM) | CC(C)CCC[C@@H](C)[C@H]1CC[C@H]2[C@@H]3/C(=N/NC(=S)NC4CCCCCCC4)C=C4CCCC[C@]4(C)[C@H]3CC[C@]12C

What follows are compounds tested on Salmonella typhimurium (assay: Antibacterial activity against Salmonella Typhimurium at 10 to 100 ug/mL after 18 hrs by halo zone test). Conditions: not given.
Assay type: functional, Salmonella enterica subsp. enterica serovar Typhimurium
Procedure, shortened: as §1

Row | Compound | inhibition zone (IZ)
21 | CC(C)CCC[C@@H](C)[C@H]1CC[C@H]2[C@@H]3/C(=N/NC(=S)NC4CCCCC4)C=C4C[C@@H](Cl)CC[C@]4(C)[C@H]3CC[C@]12C | 14.4 mm
22 | CC(=O)O[C@H]1CC[C@@]2(C)C(=C/C(=N\NC(=S)NC3CCCCC3)[C@H]3[C@@H]4CC[C@H]([C@H](C)CCCC(C)C)[C@@]4(C)CC[C@@H]32)C1 | 14.5 mm
23 | CC(=O)O[C@H]1CC[C@@]2(C)C(=C/C(=N\NC(=S)NC3CCCC3)[C@H]3[C@@H]4CC[C@H]([C@H](C)CCCC(C)C)[C@@]4(C)CC[C@@H]32)C1 | 14.6 mm
24 | CC(C)CCC[C@@H](C)[C@H]1CC[C@H]2[C@@H]3/C(=N/NC(=S)NC4CCCCCCC4)C=C4C[C@@H](Cl)CC[C@]4(C)[C@H]3CC[C@]12C | 14.6 mm
25 | CC(C)CCC[C@@H](C)[C@H]1CC[C@H]2[C@@H]3/C(=N/NC(=S)NC4CCCCCCC4)C=C4CCCC[C@]4(C)[C@H]3CC[C@]12C | 10.2 mm

What follows are compounds tested on Streptococcus pyogenes (assay: Antibacterial activity against Streptococcus pyogenes at 10 to 100 ug/mL after 18 hrs by halo zone test). Conditions: not given.
Assay type: functional
Procedure, shortened: as §1

Row | Compound | inhibition zone (IZ)
26 | CC(C)CCC[C@@H](C)[C@H]1CC[C@H]2[C@@H]3/C(=N/NC(=S)NC4CCCCC4)C=C4C[C@@H](Cl)CC[C@]4(C)[C@H]3CC[C@]12C | 12.2 mm
27 | CC(=O)O[C@H]1CC[C@@]2(C)C(=C/C(=N\NC(=S)NC3CCCCC3)[C@H]3[C@@H]4CC[C@H]([C@H](C)CCCC(C)C)[C@@]4(C)CC[C@@H]32)C1 | 16.8 mm
28 | CC(=O)O[C@H]1CC[C@@]2(C)C(=C/C(=N\NC(=S)NC3CCCC3)[C@H]3[C@@H]4CC[C@H]([C@H](C)CCCC(C)C)[C@@]4(C)CC[C@@H]32)C1 | 11.8 mm
29 | CC(C)CCC[C@@H](C)[C@H]1CC[C@H]2[C@@H]3/C(=N/NC(=S)NC4CCCCCCC4)C=C4C[C@@H](Cl)CC[C@]4(C)[C@H]3CC[C@]12C | 14 mm
30 | CC(C)CCC[C@@H](C)[C@H]1CC[C@H]2[C@@H]3/C(=N/NC(=S)NC4CCCCCCC4)C=C4CCCC[C@]4(C)[C@H]3CC[C@]12C | 11.3 mm

Each compound was assayed on Escherichia coli (assay: Antibacterial activity against Escherichia coli after 18 hrs by macro dilution test). Conditions: not given.
Assay type: functional
Procedure, shortened: as §2

Row | Compound | MIC
31 | CC(=O)O[C@H]1CC[C@@]2(C)C(=C/C(=N\NC(=S)NC3CCCCC3)[C@H]3[C@@H]4CC[C@H]([C@H](C)CCCC(C)C)[C@@]4(C)CC[C@@H]32)C1 | 32 µg/mL (≈ 53.5 µM)
32 | CC(=O)O[C@H]1CC[C@@]2(C)C(=C/C(=N\NC(=S)NC3CCCC3)[C@H]3[C@@H]4CC[C@H]([C@H](C)CCCC(C)C)[C@@]4(C)CC[C@@H]32)C1 | 32 µg/mL (≈ 54.8 µM)
33 | CC(C)CCC[C@@H](C)[C@H]1CC[C@H]2[C@@H]3/C(=N/NC(=S)NC4CCCCCCC4)C=C4C[C@@H](Cl)CC[C@]4(C)[C@H]3CC[C@]12C | 64 µg/mL (≈ 106 µM)

Results, then the compound that gave them:

Row | MIC | Compound
34 | 64 µg/mL (≈ 111 µM) | CC(C)CCC[C@@H](C)[C@H]1CC[C@H]2[C@@H]3/C(=N/NC(=S)NC4CCCCC4)C=C4C[C@@H](Cl)CC[C@]4(C)[C@H]3CC[C@]12C
35 | 256 µg/mL (≈ 451 µM) | CC(C)CCC[C@@H](C)[C@H]1CC[C@H]2[C@@H]3/C(=N/NC(=S)NC4CCCCCCC4)C=C4CCCC[C@]4(C)[C@H]3CC[C@]12C

What follows are compounds tested on Staphylococcus aureus (assay: Antibacterial activity against Staphylococcus aureus at 10 to 100 ug/mL after 18 hrs by halo zone test). Conditions: not given.
Assay type: functional
Procedure, shortened: as §1

Row | Compound | inhibition zone (IZ)
36 | CC(C)CCC[C@@H](C)[C@H]1CC[C@H]2[C@@H]3/C(=N/NC(=S)NC4CCCCC4)C=C4C[C@@H](Cl)CC[C@]4(C)[C@H]3CC[C@]12C | 13.4 mm
37 | CC(=O)O[C@H]1CC[C@@]2(C)C(=C/C(=N\NC(=S)NC3CCCCC3)[C@H]3[C@@H]4CC[C@H]([C@H](C)CCCC(C)C)[C@@]4(C)CC[C@@H]32)C1 | 14.6 mm
38 | CC(=O)O[C@H]1CC[C@@]2(C)C(=C/C(=N\NC(=S)NC3CCCC3)[C@H]3[C@@H]4CC[C@H]([C@H](C)CCCC(C)C)[C@@]4(C)CC[C@@H]32)C1 | 12.5 mm
39 | CC(C)CCC[C@@H](C)[C@H]1CC[C@H]2[C@@H]3/C(=N/NC(=S)NC4CCCCCCC4)C=C4C[C@@H](Cl)CC[C@]4(C)[C@H]3CC[C@]12C | 15.6 mm
40 | CC(C)CCC[C@@H](C)[C@H]1CC[C@H]2[C@@H]3/C(=N/NC(=S)NC4CCCCCCC4)C=C4CCCC[C@]4(C)[C@H]3CC[C@]12C | 9.9 mm

— ChEMBL document CHEMBL1140996, “Synthesis and in vitro antibacterial activity of new steroidal thiosemicarbazone derivatives” (2008)
